In ChEMBL document CHEMBL4680098, “Next-Generation Reduction Sensitive Lipid Conjugates of Tenofovir: Antiviral Activity and Mechanism of Release” (J Med Chem, 2016):
Where a name gives a salt, the structure may show the parent alone.

What was measured:
[1] = Stability in glycine/HCl buffer at pH 2.0 assessed as compound decomposition by LC-MS analysis; type: physicochemical
Method in brief: (§1)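 Freshly prepared buffer (3.0 ml) was equilibrated at 37.4 ± 0.2 °C with DTT at ~0.1 M and stirred 10 min. Compound stock in water/MeOH was then added. Aliquots were taken from 0 min to 24 h, with shorter intervals where needed, diluted to 1025 µL with H₂O/MeOH/HCOOH (75:25:0.1) and analysed by LC-MS.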

[2] = Stability in aqueous carbonate/bicarbonate buffer at pH 9.19 assessed as compound decomposition by LC-MS analysis; type: physicochemical; method in brief: as §1
Hepatitis B virus = assay: Antiviral activity against HBV infected in human HepG2 assessed as reduction in viral replication incubated for 6 days by real time Q-PCR analysis; type: functional, organism-based; settings: HepG2, 144 h
Method in brief: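 Cells seeded at 1x10⁴/well, held 24 h at 37°C in 5% CO₂. Six ten-fold serial compound dilutions in RPMI1640 with 10% FBS were added in triplicate; medium-only wells served as virus controls. Cultured 6 days; medium with compound renewed on day 3. Day-6 supernatant diluted in buffer containing 40 μg/ml sheared salmon sperm DNA, boiled 15 min, then qPCR; HBV DNA copies interpolated from standard curve.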

[3] = Stability in PBS buffer at pH 7.4 assessed as compound decomposition by LC-MS analysis; type: physicochemical; method in brief: as §1
HepG2 = assay: (§2) Cytotoxicity in uninfected human hepG2 assessed as reduction in cell viability by XTT assay; type: cell-based; settings: hepg2
Method in brief: (§3)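 Uninfected cells were plated and treated as in the anti-HBV plate: six ten-fold compound dilutions, 6 days at 37°C in 5% CO₂, medium renewed day 3. The monolayer was stained with XTT on day 6 and read at 450/650 nm, in triplicate.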

[4] = Cytotoxicity in uninfected human PBMC assessed as reduction in cell viability by XTT assay; type: tissue-based
Method in brief: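 Fresh HIV/HBV-negative human PBMCs isolated by Ficoll-Hypaque and stimulated 48-72 h with 2 µg/mL PHA-P, then kept in RPMI 1640 with 15% FBS and IL-2. Plates were set up as for the anti-HIV assay but without virus, with compound up to 100 μM in log dilutions, for 7 days. Viability read by XTT at 450/650 nm, in triplicate.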

[5] = Stability in aqueous carbonate/bicarbonate buffer at pH 10.16 assessed as compound decomposition measured within 8 mins by LC-MS analysis; type: physicochemical; settings: read-out: Drug degradation; method in brief: as §1
[6] = Aqueous solubility of compound; type: physicochemical; settings: buffer
[7] = system: Human immunodeficiency virus 1; assay: Antiviral activity against HIV1 infected in human PBMC assessed as reduction in viral replication incubated for 7 days by radioactive incorporation polymerization assay based reverse transcriptase activity detection method; type: functional, organism-based; settings: Human immunodeficiency virus 1, PBMC, 168 h
Method in brief: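 Fresh donor PBMCs (HIV/HBV negative) were isolated on Ficoll-Hypaque and stimulated 48-72 hr with PHA-P. They were then kept in RPMI 1640 with 15% FBS and IL-2, and used 72 hr after stimulation at 1×10^6 cells/ml. Compounds were tested up to 100 μM in five serial logarithmic dilutions. Infection used 50-150 TCID₅₀ per well (MOI ~0.002), in triplicate, with supernatant RT activity read at day 7.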

[8] = Therapeutic index, ratio of CC50 for uninfected human PBMC to EC50 for HIV1 infected in human PBMC; type: toxicity; settings: PBMC (uninfected for CC50, HIV-1 infected for EC50)
[9] = Stability in pH 9.2 buffer assessed as compound decomposition measured up to 350 mins at 37 degC by LC-MS analysis; type: physicochemical; settings: pH 9.2, 350 min
[10] = Stability in pH 11.56 buffer assessed as compound decomposition measured up to 350 mins at 37 degC by LC-MS analysis; type: physicochemical; settings: pH 11.56, 350 min
[11] = Stability in pH 2.0 buffer assessed as compound decomposition measured up to 350 mins at 37 degC by LC-MS analysis; type: physicochemical; settings: pH 2, 350 min
[12] = Therapeutic index, ratio of CC50 for uninfected human HepG2 cells to EC50 for HBV infected in human HepG2 cells; type: toxicity, cell-based
[13] = as §2; type: cell-based; settings: uninfected HepG2 cells; method in brief: as §3
[14] = Retention time in PBS buffer at pH 7.4 using compound 6 by LC-MS analysis; type: physicochemical

Row | SMILES | EC50 (Hepatitis B virus) [µM] | CC50 (HepG2) [µM] | CC50 ([4]; pbmc) [µM] | EC50 [7] [µM] | selectivity ratio [8] | selectivity ratio [12] | further results
1 | C[C@H](Cn1cnc2c(N)ncnc21)OCP(=O)(O)OCCS | 41.9 | > 100 | > 100 | – | – | – | Stabilty [1]: Stable; Stabilty [2]: Unstable; Stabilty [3]: Stable; degraded at 8 min [5]: 100%
2 | CCCCCCCCCCCCCCCCSSCCOP(=O)(O)CO[C@H](C)Cn1cnc2c(N)ncnc21 | 0.02 | > 25 | – | 0.00065 | 22000 | – | solubility [6]: Insoluble
3 | CCCCCCCCCCCCCCCCSSc1ccccc1COP(=O)(O)CO[C@H](C)Cn1cnc2c(N)ncnc21 | 4.48 | 17.5 | 17.2 | – | – | – | –
4 | C[C@H](Cn1cnc2c(N)ncnc21)OCP(=O)(O)OCCCCS | > 100 | > 100 | > 100 | – | – | – | Stabilty [9]: Stable; Stabilty [10]: Stable; Stabilty [11]: Stable
5 | CCCCCCCCCCCCCCCCSSCCCCOP(=O)(O)CO[C@H](C)Cn1cnc2c(N)ncnc21 | 0.248 | > 50 | > 50 | < 0.0005 | > 100000 | – | solubility [6]: Insoluble
6 | CCCCCCCCCCCCCCCCSSCc1ccccc1COP(=O)(O)CO[C@H](C)Cn1cnc2c(N)ncnc21 | 0.152 | 32.5 | 15.9 | < 0.0005 | – | 214 | –
7 | CCCCCCCCCCCCSSCCCCCCOP(=O)(O)CO[C@H](C)Cn1cnc2c(N)ncnc21 | 1.05 | – | – | 0.007 | > 7000 | > 47 | CC50 [13]: > 50 µM; CC50 ([4]; uninfected PBMC): > 50 µM
8 | C[C@H](Cn1cnc2c(N)ncnc21)OCP(=O)(O)O [TENOFOVIR ANHYDROUS] | – | – | > 100 | 0.32 | – | – | Retention_time [14]: 0.66 min
9 | CC(C)OC(=O)OCOP(=O)(CO[C@H](C)Cn1cnc2c(N)ncnc21)OCOC(=O)OC(C)C [TENOFOVIR DISOPROXIL FUMARATE] | 0.34 | 64.5 | – | 0.0045 | 9500 | 190 | –
